Test results as given in PubChem BioAssay.
Activity calls are given as the source filed them.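 Rule for the calls, unless noted: active = fluorescence slope higher than the sample average by over 3 SD (cut at about -0.22 in these data, passing the limit was not always enough); inactive = the rest.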

How the values were obtained:
[1] = inhibitors of TNFa-induced NFkB p65 translocation, primary screen, imaging, HUVEC, MLSMR starter and 10KST1 sets (AID 438;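 active = inhibition above 20% together with a positive visual image hit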;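 note: compound added about 3h40 before a 20 min TNFalpha stimulation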;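 for inhibition: signal is the nuclear over cytoplasmic p65 intensity ratio per well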); conditions: HUVEC TNFa-induced p65 nuclear translocation; cell count: measured here: nuclei count (cytotoxicity indicator), at 2.08 µM; inhibition: at 2 µM, stronger effect = higher value, 0% TNFa-plus-vehicle, 100% no-TNFa wells
[2] = inhibitors of mutant huntingtin aggregation, primary screen, imaging, exon1htt(103Q)mCFP cells, high-content imaging (AID 483;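 active = visual image review flags a hit and inhibition of aggregation exceeds 20%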;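 note: compound exposure lasted 3 days before fixation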;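 for nuclei count: percent of the per-plate median nuclei count of sample wells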); conditions: exon1htt(103Q)mCFP cell line, aggregate imaging, at 2 µM; inhibition of aggregation: stronger effect = higher value; nuclei count: measured here: cell count, toxicity
[3] = inhibitors of E-selectin induction by TNFa, primary screen, imaging, HUVEC, immunofluorescence, MLSMR starter and 10KST1 sets (AID 487;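 active = visually confirmed hit in the image check and inhibition above 20%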;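 for inhibition: signal is fraction of cell area covered by stained E-selectin grains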;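 for nuclei count: 100% = median nuclei count of all wells on the same plate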); conditions: HUVEC TNFalpha-induced E-selectin immunofluorescence imaging, at 2 µM; inhibition: stronger effect = higher value; nuclei count: measured here: cell number, toxicity
[4] = target: Voltage-gated potassium channel subunit beta-2 (Rattus norvegicus) (UniProt P62483); experiment: KvBeta enzyme negative modulators, primary screen, biochemical, NADPH fluorescence (AID 622); conditions: recombinant KvBeta, 4-cyanobenzaldehyde reduction, at 10 µM, stronger effect = higher value;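 note: slope of raw intensity against log time taken from 70 to 1610 s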
[5] = target: Voltage-gated potassium channel subunit beta-2 (Rattus norvegicus) (UniProt P62483); experiment: KvBeta positive modulators, primary screen, biochemical, NADPH fluorescence (AID 623;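 active = NADPH fluorescence slope more negative than the mean of all samples by about 3 SD, 99.7% confidence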;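 note: fluorescence intensity change per second fitted from 20 to 320 s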); conditions: Recombinant KvBeta, NADPH fluorescence decrease slope, 10 min; at 10 µM; stronger effect = lower value
[6] = target: Alpha-2C adrenergic receptor (Homo sapiens) (UniProt P18825); experiment: modulators of alpha2C/GIRK thallium flux, primary screen, cell-based, HEK293 alpha2C/GIRK1/2 (AID 624;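 active = fluorescence slope after compound addition differing from the mean of all screened samples at 99.7% confidence, in either direction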;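 note: slope of fluorescence ratio to pre-addition baseline per second over 15 to 24 s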); conditions: thallium flux BTC fluorescence, at 10 µM, actives lie on both sides
[7] = inhibitors of larval lipid processing in zebrafish, primary screen, whole organism, PED6 fluorescence, gall bladder and intestine (AID 686;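 active = a full or partial loss of lipid-probe fluorescence in the fish gall bladder, intestine or both, judged by eye; inactive = no fluorescence loss, or compound toxic to the fish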;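 note: larvae 5 to 7 days old with five fish per well; signal comes from phospholipase A2 cleavage of quenched PED6 carried via bile; overnight exposure to compound and PED6 before scoring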); conditions: Zebrafish larvae PED6 lipid processing, fluorescence scoring; screened at 20 µM (by protocol)
Method in brief: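 Test system – live zebrafish larvae aged 5-7 days, whole organism · Buffer or medium – E3 fish medium · Reagent – quenched phospholipase substrate PED6, 100 nM final, ingested by larvae · Doses – 20 µM single dose · Incubation – overnight compound and PED6 incubation · Technique – visual fluorescence microscopy scoring of gall bladder, gut · Read-out basis – visual per-well fluorescence inhibition score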

[8] = inhibitors of Sendai virus-induced IRF3 signaling, primary screen, TLR/RLR signaling modifier project, cell-based, Sendai virus stimulus, luciferase, 10K MLSCN set (AID 602276;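 active = inhibition at or above 50% at 10 µM; inactive = inhibition below 50%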;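 note: firefly luciferase from ISG56 promoter only with Renilla not read in this screen; 0% = Sendai virus plus DMSO and 100% = medium plus DMSO without virus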); conditions: HEK293 RL24 IRF3 luciferase reporter, at 10 µM, stronger effect = higher value
[9] = inhibitors of poly I:C-induced TLR3 signaling, primary screen, cell-based, poly I:C stimulus, luciferase, 10K MLSCN set (AID 602277;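 active = inhibition of the reporter signal at or above 50%; inactive = inhibition below 50%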); conditions: HEK293-TLR3 RL24 IRF3 luciferase reporter, at 10 µM, stronger effect = higher value

Alpha-2C adrenergic receptor (Homo sapiens), sequence (P18825 whole entry, looked up): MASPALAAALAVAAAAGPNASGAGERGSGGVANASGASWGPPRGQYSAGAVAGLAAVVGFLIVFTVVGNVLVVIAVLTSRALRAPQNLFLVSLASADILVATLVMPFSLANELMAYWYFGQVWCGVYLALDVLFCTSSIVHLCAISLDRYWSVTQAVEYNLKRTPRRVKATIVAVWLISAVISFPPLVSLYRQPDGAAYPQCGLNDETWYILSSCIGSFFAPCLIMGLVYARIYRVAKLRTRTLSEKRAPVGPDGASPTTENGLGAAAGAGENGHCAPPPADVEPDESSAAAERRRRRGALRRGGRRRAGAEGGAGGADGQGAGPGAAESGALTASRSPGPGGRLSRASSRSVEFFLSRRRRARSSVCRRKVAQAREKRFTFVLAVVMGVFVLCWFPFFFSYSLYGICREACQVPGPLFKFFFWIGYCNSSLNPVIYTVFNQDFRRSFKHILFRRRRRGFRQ
Voltage-gated potassium channel subunit beta-2 (Rattus norvegicus), sequence (P62483 whole entry, looked up): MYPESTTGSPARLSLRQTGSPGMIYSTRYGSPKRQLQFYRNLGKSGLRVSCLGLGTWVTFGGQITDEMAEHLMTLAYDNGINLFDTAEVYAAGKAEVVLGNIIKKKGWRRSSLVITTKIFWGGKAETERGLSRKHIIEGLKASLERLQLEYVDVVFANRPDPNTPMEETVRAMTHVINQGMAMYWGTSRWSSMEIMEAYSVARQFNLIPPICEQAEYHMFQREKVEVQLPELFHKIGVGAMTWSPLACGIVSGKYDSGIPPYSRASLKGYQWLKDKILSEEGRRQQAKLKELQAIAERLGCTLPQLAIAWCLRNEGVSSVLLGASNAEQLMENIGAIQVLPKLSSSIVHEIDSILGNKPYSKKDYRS

Structure (SMILES) | cell count [1] | inhibition [1] | inhibition of aggregation [2] | nuclei count [2] | inhibition [3] | nuclei count [3] | fluorescence slope [4] | NADPH fluorescence slope [5] | slope [6] | outcome [7] | inhibition [8] | inhibition [9]
Cc1onc(-c2c(F)cccc2Cl)c1C(=O)Nc1nc2c(s1)CCCC2 | 250 | 5.1% (inactive) | 14.6% (inactive) | 101% | 38.1% (inactive) | 77.9% | -0.467 (inactive) | -9.4e-06 (inactive) | 0.00615 (inactive) | inactive | -235% (inactive) | 99.1% (active)
Cc1nc2ncnn2c(N2CCC(C(=O)NCC3CCCO3)CC2)c1Cc1ccccc1 (centres undefined) | 642 | -10.1% (inactive) | -26.5% (inactive) | 97% | -143% (inactive) | 112% | -0.407 (inactive) | -2.8e-05 (inactive) | 0.00509 (inactive) | inactive | 8.8% (inactive) | 19.2% (inactive)
COCC(=O)n1nc(NCc2ccc(OC)cc2)nc1NCc1ccc(OC)cc1 | 614 | 2% (inactive) | -19.7% (inactive) | 101% | -25.2% (inactive) | 96.2% | -0.377 (inactive) | -6e-05 (inactive) | 0.00518 (inactive) | inactive | 10.6% (inactive) | 8.87% (inactive)
O=C(CSc1nc2ccccc2[nH]1)N1CCCCC1 | 433 | 0.5% (inactive) | 16% (inactive) | 102% | 13.2% (inactive) | 99.3% | -0.435 (inactive) | -3.6e-05 (inactive) | 0.00459 (inactive) | inactive | -14.8% (inactive) | -73.7% (inactive)
CC(N)C12CC3CC(C1)CC(C(C)N)(C3)C2 (centres undefined) | 394 | 3% (inactive) | -16.2% (inactive) | 102% | -14.3% (inactive) | 103% | -0.38 (inactive) | -6.5e-05 (inactive) | 0.00438 (inactive) | inactive | 13.4% (inactive) | 13.6% (inactive)
CC(C)(C)c1ccc(C(=O)N2CCC(C(=O)NCc3ccncc3)CC2)cc1 | 344 | -5.2% (inactive) | -12.2% (inactive) | 108% | -64.8% (inactive) | 113% | -0.368 (inactive) | -4.7e-05 (inactive) | 0.00471 (inactive) | inactive | -14.5% (inactive) | -39% (inactive)
Cn1c(C(=O)OC(C(=O)NC2CCCC2)c2cccnc2)cc2sccc21 (centres undefined) | 495 | 4% (inactive) | 9.5% (inactive) | 100% | -76.7% (inactive) | 102% | -0.437 (inactive) | -5.4e-05 (inactive) | 0.00446 (inactive) | active; weak signal in gallbladder and intestine | 18.1% (inactive) | 15.4% (inactive)
CCCCn1c(SCc2ccc(Cl)cc2)nc2c1c(=O)[nH]c(=O)n2C | 396 | 9% (inactive) | 8.8% (inactive) | 109% | -1.3% (inactive) | 98.4% | -0.347 (inactive) | -4.9e-05 (inactive) | 0.00466 (inactive) | inactive | 10.9% (inactive) | 14.5% (inactive)
Cc1ccc(C)c(CSc2nnc(CCN)o2)c1 | 431 | -14.5% (inactive) | 2.5% (inactive) | 65.3% | -41.1% (inactive) | 103% | -0.462 (inactive) | -9.3e-06 (inactive) | 0.00535 (inactive) | inactive | 6.22% (inactive) | 10.2% (inactive)
CSc1nnc(-c2ccccc2)n1C | 645 | -13.1% (inactive) | -35.1% (inactive) | 111% | -16.6% (inactive) | 108% | -0.398 (inactive) | -6.9e-06 (inactive) | 0.00519 (inactive) | inactive | 16.8% (inactive) | 17.4% (inactive)
CN(CC(=O)Nc1cccnc1)S(=O)(=O)c1cc(Cl)ccc1Cl | 448 | 12.5% (inactive) | -7.7% (inactive) | 101% | -44.8% (inactive) | 98.2% | -0.468 (inactive) | -1.6e-06 (inactive) | 0.00566 (inactive) | inactive | -8.87% (inactive) | -13.1% (inactive)
O=C(O)CCc1ccc(-c2cccs2)n1NC(=O)c1ccccc1Br | 338 | -5.2% (inactive) | 2.7% (inactive) | 94.1% | -46.9% (inactive) | 115% | -0.416 (inactive) | -5.2e-05 (inactive) | 0.0044 (inactive) | inactive | 19.5% (inactive) | 14.2% (inactive)
O=C(c1cccnc1)N1CCN(C(=O)c2ccccc2F)CC1 | 343 | 1% (inactive) | -7.4% (inactive) | 97.7% | -6% (inactive) | 114% | -0.353 (inactive) | -3.8e-05 (inactive) | 0.00512 (inactive) | inactive | -1.4% (inactive) | 99.3% (active)
COc1ccc(C(=O)Nc2ccc(Cl)c(Cl)c2)c(OC)n1 | 799 | -7.1% (inactive) | -20.2% (inactive) | 111% | -145% (inactive) | 137% | -0.364 (inactive) | -6.9e-05 (inactive) | 0.00581 (inactive) | inactive | -13.7% (inactive) | -67% (inactive)
Cc1ccc2[nH]c3c(c2c1)CN(C(=O)CN1CCN(c2cccc(C)c2C)CC1)CC3 | 392 | 6.2% (inactive) | 22.7% (inactive) | 75.3% | -86.9% (inactive) | 111% | -0.306 (inactive) | -2.6e-05 (inactive) | 0.00467 (inactive) | inactive | 22.6% (inactive) | 24.6% (inactive)
COc1cc(C(=O)OCc2cc3ccccc3[nH]c2=O)cc(OC)c1OC | 833 | -3.9% (inactive) | -3.9% (inactive) | 99.3% | -38.9% (inactive) | 102% | -0.356 (inactive) | -4.1e-05 (inactive) | 0.00585 (inactive) | inactive | 17.4% (inactive) | 18.2% (inactive)
COC(=O)Nc1ccc(S(=O)(=O)N2CCCCCC2)cc1 | 336 | -2.5% (inactive) | 1.8% (inactive) | 100% | -61.6% (inactive) | 127% | -0.354 (inactive) | 1.2e-05 (inactive) | 0.0065 (inactive) | inactive | 17.1% (inactive) | 19.7% (inactive)
CCN1C(=O)/C(=C/N(C)c2ccccc2)OC1=S | 592 | -12.2% (inactive) | 12.1% (inactive) | 84.4% | 34.8% (inactive) | 93.7% | -0.469 (inactive) | -5.3e-05 (inactive) | 0.00485 (inactive) | inactive | -11.5% (inactive) | -64.8% (inactive)
COC(=O)c1ccc(NC(=O)C2C3CCC(C3)C2C(=O)O)cc1 (centres undefined) | 416 | 2.5% (inactive) | 0% (inactive) | 89.6% | 52.5% (inactive) | 103% | -0.39 (inactive) | -1.7e-05 (inactive) | 0.00477 (inactive) | inactive | -12.2% (inactive) | -15.9% (inactive)
COc1ccc(-c2noc(CCCOc3ccccc3)n2)cc1OC | 429 | 1.5% (inactive) | 21% (inactive) | 93% | -33% (inactive) | 134% | -0.473 (inactive) | -1.6e-05 (inactive) | 0.00512 (inactive) | inactive | -2.22% (inactive) | -9.66% (inactive)
O=C(CSc1nnnn1-c1ccccc1)Nc1ccc(Cl)cc1 | 561 | -0.2% (inactive) | 17.5% (inactive) | 108% | -73.4% (inactive) | 67.8% | -0.377 (inactive) | 4e-06 (inactive) | 0.00622 (inactive) | inactive | -14.3% (inactive) | -15.3% (inactive)
CC(C)n1nnnc1SCC(=O)Nc1ccccc1N1CCOCC1 | 539 | -8% (inactive) | -6.6% (inactive) | 104% | -38.2% (inactive) | 112% | -0.451 (inactive) | -6.8e-05 (inactive) | 0.00614 (inactive) | inactive | 10.2% (inactive) | 11.6% (inactive)
CCCc1ccccc1OCCNC(C)=O | 585 | 9.6% (inactive) | 18.6% (inactive) | 116% | -76.7% (inactive) | 105% | -0.366 (inactive) | -3.9e-06 (inactive) | 0.00527 (inactive) | inactive | -4.34% (inactive) | 3.6% (inactive)
Cc1cccc(C(=O)O)c1NC(=O)c1ccc(F)cc1 | 343 | 0.2% (inactive) | -4.7% (inactive) | 99.9% | 21.9% (inactive) | 97.3% | -0.333 (inactive) | -1.3e-05 (inactive) | 0.00577 (inactive) | inactive | -3.9% (inactive) | 2.7% (inactive)
COc1ccc(C2C(C(=O)c3sc(C)nc3C)=C(O)C(=O)N2CCN(C)C)cc1 (centres undefined) | 560 | 13.4% (inactive) | 6.9% (inactive) | 110% | -15.4% (inactive) | 123% | -0.335 (inactive) | -6.7e-05 (inactive) | 0.00568 (inactive) | inactive | 10.9% (inactive) | 9.69% (inactive)
Cc1[nH]nc(-c2ccc(O)c(C)c2O)c1-c1cnn(-c2ccccc2)c1 | 345 | 1.5% (inactive) | 10.3% (inactive) | 111% | 45.5% (inactive) | 97.8% | -0.438 (inactive) | -2.4e-05 (inactive) | 0.00436 (inactive) | inactive | 11.4% (inactive) | 5.23% (inactive)
Cc1cc(Br)c(S(=O)(=O)n2nnc3ccccc32)cc1C | 608 | -4.5% (inactive) | 3.7% (inactive) | 81.9% | 29% (inactive) | 107% | -0.326 (inactive) | 2.1e-05 (inactive) | 0.00509 (inactive) | inactive | 13.1% (inactive) | 12.1% (inactive)
